Results: ChEMBL document CHEMBL4513216, “Probing the Open Global Health Chemical Diversity Library for Multistage-Active Starting Points for Next-Generation Antimalarials” (ACS Infect Dis, 2020)

Experiment: Toxicity liver stage against HepG2, at 10uM
Assay type: cell-based
Set-up: test concentration 10 uM, cell line HepG2-A16-CD81EGFP
Details: human, HepG2-A16-CD81EGFP cells; read-out: INHIBITION
In short: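 Uninfected HepG2-A16-CD81EGFP cells, 3 × 10^3 per well, 1536-well, plated on prespotted compound at 10 μM final, parasite-free screening media added to match infected plates; puromycin 10 μM positive, DMSO 0.5% negative; run in parallel with 48 h PbLuc assay at 37 °C, 5% CO2; viability by CellTiter-Glo luminescence, normalized to controls.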

| SMILES | cytotoxicity at 10 µM |
| --- | --- |
| CN(C)S(=O)(=O)N1CCC(Oc2ccc(C#N)cn2)CC1 | 4.16% |
| Cc1ccc(CCN2C(=O)CC[C@H]3CN(Cc4cnn(C)c4)CC[C@H]32)o1 | -2.19% |
| CCc1nc(C2CCCN(C(=O)c3cc(C(C)C)[nH]n3)C2)no1 (stereo unspecified) | -1.24% |
| CC(C)C[C@@H]1N[C@H](C(=O)NC2CCOCC2)Cc2c[nH]c3cccc1c23 | 8.24% |
| O=C(c1ccc(-n2cccn2)nc1)N1CCCC(c2cnccn2)C1 (stereo unspecified) | 4.32% |
| CS(=O)(=O)CCOc1nc(-c2ccccc2Cl)no1 | -11.2% |
| Cc1ccc(NC2(C(=O)NCCCc3c(C)n[nH]c3C)CCCC2)cc1 | -10.1% |
| Cc1ccc(N2CCCC(Nc3nn4cc(C)nc4s3)C2)nn1 (stereo unspecified) | -5.78% |
| CNS(=O)(=O)CCCN1CCCC1c1noc(C2CC2)n1 (stereo unspecified) | -16.5% |
| COCCN1CCO[C@@H]2CN(Cc3ccc(C)s3)C[C@@H]2C1 | -8.81% |
| CC(C)CNC(=O)Nc1cccc(CN2CCOC2=O)c1 | -1.1% |
| CN(Cc1c[nH]nc1-c1ccc(F)cc1F)Cc1nccn1C | 2.5% |
| CCCc1cc(NC2CCN(Cc3ccccn3)CC2)n2nccc2n1 | -3.91% |
| CN(Cc1nccs1)c1nccc(N2CCN[C@H]3CS(=O)(=O)C[C@H]32)n1 | -5% |
| CCS(=O)(=O)NCCNC(=O)c1cnc(-c2ccccc2)nc1 | 13.8% |
| c1cc2n(n1)CC(CNCc1ccc(OCC3CC3)nc1)CN2 (stereo unspecified) | -3.97% |
| CCCn1cc(CN2CCCC2c2nccc(CN(C)C)n2)cn1 (stereo unspecified) | 19.7% |
| CSc1nnc(CC2CCN(C(=O)COc3cccnc3)CC2)n1C | -45.9% |
| CNC(=O)[C@@H]1COC[C@H]2CN(C(=O)COc3ccccc3)C[C@H]21 | -1.65% |
| Cn1cnc(S(=O)(=O)N2CC3(CCN(CC4CC4)C3)C2)c1 | -99.2% |
| Cn1cc(-c2nc(CN3CCN(c4nccs4)CC3)cs2)cn1 | -7.45% |

| SMILES | cytotoxicity at 10 µM |
| --- | --- |
| COCCN(CCOC)C(=O)c1cn(C(C)(C)C)c2ncccc12 | -1.14% |
| CN(CC1CN(CCn2cc(C#N)cn2)CCO1)c1cccnn1 (stereo unspecified) | 1.85% |
| CNC(=O)[C@H]1C[C@@H]2CN(S(=O)(=O)c3ccc(C)cc3)C[C@@H]2N1C | -2.19% |
| CN1C(=O)C2(CCN(CC3CCC3)C2)c2ccccc21 (stereo unspecified) | -71.3% |
| CN(C)Cc1cc(-c2nccn2CCc2cccnc2)ccc1O | -42.9% |
| CC(C)c1cc(Br)ccc1NC(=O)NCC(O)CO (stereo unspecified) | 9.45% |
| CSCC(C)NS(=O)(=O)c1ccc(C)c(N(C)C)c1 (stereo unspecified) | -3.25% |
| Cc1cc(C)nc(N2CCN(C(=O)c3ccc(C4CCCO4)s3)CC2)n1 (stereo unspecified) | 9.07% |
| O=C1NC[C@@]2(C(=O)O)CN(Cc3ccc(Oc4ccccc4)cc3)C[C@@H]12 | -8.39% |
| CN(C)c1ccc(CNC(=O)c2ccc(Cl)cc2F)cc1 | -8.33% |
| NC(=O)c1cnn2c1NCC(CNCCc1ccco1)C2 (stereo unspecified) | 1.46% |
| CN1C[C@H]2CC[C@@H](C1)N(Cc1ccccc1OCCN1CCOCC1)C2 | -3% |
| C[C@H]1C[C@@H]2CCN(CC3CCOCC3)C[C@H]2O1 | 10.3% |
| Cc1ncsc1C(=O)N1CC(C)Sc2ccccc21 (stereo unspecified) | -0.663% |
| CS(=O)(=O)N1CCOCC2(CCN(C(=O)c3ccco3)CC2)C1 | 4.29% |
| Cc1c(Cl)c(C(=O)NN2CCOCC2)nn1C | 7.47% |
| Cc1ccnc(NC(=O)C2CCN(CCCn3ccnc3C)CC2)c1 | -58.2% |
| CC(C)(C)c1coc([C@@H]2COCCN2Cc2c[nH]cn2)n1 | 1.21% |
| Cc1nc2n(n1)CC(NCc1csc(-c3ccsc3)n1)CC2 (stereo unspecified) | -0.544% |
| CC(C)Cc1cc(CNC(=O)c2cccc3c2OCC3)no1 | -47.9% |
| CSCC[C@@H](CO)n1ccnc1-c1nccn1C | -2.84% |

| SMILES | cytotoxicity at 10 µM |
| --- | --- |
| COCCN1C[C@H]2CN(Cc3cccc(OC)c3)CCN2C1=O | 7.91% |
| O=C1[C@H]2CN(S(=O)(=O)C3CC3)C[C@H]2CN1Cc1cccnc1 | -0.0545% |
| CN(C)C(=O)CS(=O)(=O)Cc1cc(Cl)c2c(c1)OCCO2 | 1.38% |
| CCCn1nnnc1CN(C)C(C)c1ccc(C)cc1 (stereo unspecified) | -3.21% |
| CCc1nc(C)c(C(=O)NCC2COc3cc(OC)ccc3C2)o1 (stereo unspecified) | 54.6% |
| O=C(c1nnn(-c2ccccc2F)c1-c1ccccn1)N1CCSCC1 | 1.32% |
| O=C(CC1CC1)N1CCC2(COCc3cnc(-c4cccnc4)nc32)C1 (stereo unspecified) | -106% |
| CCS(=O)(=O)N1C[C@@H]2C[C@H](C(=O)N(C)C)[C@H](C1)O2 | 5.58% |
| COCc1ccccc1C(=O)NCC(O)c1ccccc1F (stereo unspecified) | -3.67% |
| CC(C)N1CCC(c2ccnc3c(C(=O)N4CCOCC4)ncn23)CC1 | -5.89% |
| CCn1cncc1Cn1cccc(C(F)(F)F)c1=O | -20.7% |
| CN(C)c1ccc(-c2cccc(-c3ccn(CCCO)n3)c2)nn1 | -3.06% |
| Cn1cc(-c2cc(C(=O)N3CCOCC3)c3ccc(F)cc3n2)cn1 | 1.5% |
| COc1cccc(C2SCC(=O)Nc3n[nH]cc32)c1OC(C)C (stereo unspecified) | 5.09% |
| Cc1nc(-c2ccc(S(=O)(=O)N3CCSC3)cc2)co1 | 17.2% |
| CC1=Nc2c(c(=O)[nH]n2C2CCCC2)C(c2ccc(C(=O)O)cc2)S1 (stereo unspecified) | -10.4% |
| COc1ncc(C)cc1NC(=O)COCC(F)(F)F | -5.42% |
| Cc1c(-c2n[nH]c3c2CN(CC2CCOC2)CC3)cccc1C(F)(F)F (stereo unspecified) | -43.2% |
| CCc1nc(CN2CCCC(NCc3ncc(C(C)(C)C)o3)C2)no1 (stereo unspecified) | 1.97% |
| COc1ccc(C2CC(=O)NCc3nc(N(C)C)sc32)c(O)c1 (stereo unspecified) | 3.3% |
| COC(=O)c1occc1Cn1cc(Br)cn1 | -5.63% |

| SMILES | cytotoxicity at 10 µM |
| --- | --- |
| CN1CCC(c2n[nH]c(=O)n2CC2CCCCC2)CC1 | -45.2% |
| O=C(c1ncn2c1CNS(=O)(=O)c1ccccc1-2)N1CC=CC1 | 10.5% |
| COc1cccc(OCC2CCCN(Cc3ncc[nH]3)C2)c1 (stereo unspecified) | 4.97% |
| COCC(=O)N1CCN(C(=O)CCc2ccsc2)CC1 | -17% |
| O=C(NCC1CC1)c1cc(Br)cnc1N1CCCCC1 | 3.1% |
| Fc1ccccc1CC1CCN(Cc2cscn2)CC1 | -5.71% |
| O=C(c1ccc(S(=O)(=O)NCCc2ccccn2)cc1)N1CCCC1 | 13.2% |
| Cc1nc(CN2CCCC2c2[nH]ncc2C(=O)N(C)C)cs1 (stereo unspecified) | -0.722% |
| CCN1CCC2(CC1)CC(NCc1cccs1)c1ccccc1O2 (stereo unspecified) | -11.6% |
| CC(=O)NCCNc1nccc(CCC(F)(F)F)n1 | -146% |
| CCO[C@@H]1CC[C@H]2[C@H]1OCCN2CCOCc1ccccc1 | -111% |
| NC(=O)CN(C(=O)C1Cc2cc(Cl)ccc2O1)C1CCCC1 (stereo unspecified) | 10.1% |
| CCC(CC)C(CNC(=O)Nc1ccc(OC)cc1)N1CCOCC1 (stereo unspecified) | -2.86% |
| CCC[C@@H]1CN(Cc2cc3c(cc2OC)OCCO3)C[C@H]1C(=O)O | -9.47% |
| CC(=O)N(C)CC(=O)NCC1CCN(c2cc(Cl)ccc2C)C1 (stereo unspecified) | -8.77% |
| CC(C)(C)n1ncc2c(=O)n(CC(=O)NCc3ccco3)cnc21 | -1.6% |
| Cc1cc(C2CCCN2C(=O)CN(C)Cc2ccccc2)no1 (stereo unspecified) | 5.1% |
| O=C(NC1CC(=O)N(Cc2cccc(F)c2)C1)c1ccncc1 (stereo unspecified) | -7.41% |
